A selection: hits, their analogues and other compounds. The true share with any hit is near 27%.
CYP2C19 activ: cytochrome P450 2C19 (human) activation. 96,000 tested, under 10 active. activation factor at 5 µM. recombinant CYP2C19, luciferin-H EGE luminescence; stronger effect = higher value; 0 = fully inhibited enzyme, 1 = untreated enzyme. P33261. AID 1025;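 active = activation factor of at least 2 at 5 µM in the primary screen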
Target sequence (P33261 whole entry, looked up): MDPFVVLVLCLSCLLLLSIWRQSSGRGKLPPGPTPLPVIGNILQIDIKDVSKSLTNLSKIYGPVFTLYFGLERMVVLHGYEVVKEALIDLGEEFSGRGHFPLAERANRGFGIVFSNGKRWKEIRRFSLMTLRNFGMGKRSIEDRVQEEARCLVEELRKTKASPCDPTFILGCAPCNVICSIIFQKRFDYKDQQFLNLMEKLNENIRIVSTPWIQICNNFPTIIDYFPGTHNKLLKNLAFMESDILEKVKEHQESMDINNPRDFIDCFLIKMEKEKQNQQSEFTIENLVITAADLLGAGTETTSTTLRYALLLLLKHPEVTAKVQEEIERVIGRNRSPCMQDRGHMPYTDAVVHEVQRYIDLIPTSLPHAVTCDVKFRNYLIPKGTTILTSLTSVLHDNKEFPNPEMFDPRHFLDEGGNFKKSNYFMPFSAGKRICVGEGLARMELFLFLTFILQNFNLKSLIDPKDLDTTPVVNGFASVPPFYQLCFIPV
CYP2C9 inh: human CYP2C9 inhibition. P11712. CYP2C9 Supersomes, luciferin-H conversion, luminescence. inhibition, % at 5 µM. 96,000 tested, 20% active. AID 777;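 active = blocking of liver enzyme CYP2C9 beyond about 50% at 5 µM, limit read from the data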
Rev-RRE block: inhibitors of HIV-1 Rev-RRE RNA interaction; 97,000 tested, 0.79% active; Rev peptide-RRE RNA binding, FRET; P05866; inhibition, % at 8 µM;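 active = inhibition above the screen-wide mean plus 3 SD, cut at about 35% in these data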
Target sequence (P05866 whole entry, looked up): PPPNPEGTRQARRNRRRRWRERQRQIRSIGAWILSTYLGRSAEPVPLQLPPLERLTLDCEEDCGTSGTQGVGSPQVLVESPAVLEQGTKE
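Test system: Cy5-tagged RRE RNA duplex with fluorescein-tagged Rev peptide | Read-out: % inhibition of FRET ratio versus controls | Probe or stimulus: Labelled Rev peptide | Incubation: 5 min RNA-compound premix plus 15 min binding step, 25 °C | Technique: FRET fluorescence readout | Benchmarks: DMSO low control, neomycin B high control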
CYP2C19 inhib: blocks human cytochrome P450 2C19; inhibition, % at 5 µM; 96,000 tested, 21% active; CYP2C19 Supersomes, luciferin-H EGE luminescence, 30 min; P33261;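 active = CYP2C19 inhibition above a set limit at 5 µM in the primary screen, cut at about 50% in these data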
Cav32 inh: blocks human Cav3.2 T-type calcium channel. B-score at 10 µM. 100,000 tested, 4% active. Cav3.2-expressing cells, Fluo-4 calcium fluorescence FDSS; stronger effect = lower value. O95180;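 active = single-dose well whose peak fluorescence ratio is a statistical outlier from its plate by either plate-standardised score or position-corrected B-score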
CYP2C9 activ: CYP2C9 (human) activation. recombinant CYP2C9, luciferin-H conversion, luminescence; stronger effect = higher value; factor 1 = untreated enzyme, 0 = blocked. activation factor at 5 µM. 96,000 tested, 1.4% active;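 active = activation factor of 2 or more for CYP2C9 at a 5 µM dose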
Each line names hits and unclear results; the compound was inactive in the other large screens; [ ] = another dose, or the depositor's remark.

COc1ccc(CC(=O)NCc2ccccc2)cc1S(=O)(=O)N1CCOCC1	none
COc1ccc(C2C(C(C)=O)=C(O)C(=O)N2CCc2ccccc2)c(OC)c1 (configuration not stated)	none
Cc1ccc(S(=O)(=O)N(CC(=O)NCc2ccco2)Cc2ccccc2F)cc1	CYP2C9 inh 62
COC(=O)c1ccccc1OC(=O)c1ccc(Br)o1	CYP2C19 inhib 76
O=C(NC1CCCC1)C(c1ccccc1F)N(C(=O)c1ccco1)C1CCCC1 (configuration not stated)	CYP2C9 inh 51 (no result: Rev-RRE block)
CCOC(=O)c1c(NC(=O)CNCC(O)CO)sc(C)c1C (configuration not stated)	none
Cc1ccc(OCCCCn2ccnc2)c(Cl)c1	CYP2C9 inh 98, CYP2C19 inhib 100
Cc1ccc(CNC(=O)c2ccc(CNc3c(N4CCCC4)c(=O)c3=O)cc2)cc1	CYP2C9 inh 51.3, CYP2C19 inhib 80.0
Fc1cccc(Cl)c1CSc1nnc(CN2CCOCC2)n1-c1ccccc1	none
O=C(NCCN1CCOCC1)c1cnn2c(-c3ccccc3)cc(-c3ccccc3)nc12	CYP2C19 inhib 57
Cc1cc(C)c(C)c(OCCCn2ccnc2)c1	CYP2C9 inh 95, CYP2C19 inhib 100
COc1ccc2nc(SCC(=O)N3CCN(c4ccccc4F)CC3)c(C#N)cc2c1	none (no result: CYP2C19 activ, CYP2C9 inh, CYP2C19 inhib, Cav32 inh, CYP2C9 activ)
CC(=O)c1n[nH]nc1NC(=O)c1ccccc1	none
COc1ccc(CNC(=O)c2cccc3c2C(=O)N(Cc2cccnc2)C3)cc1	CYP2C9 inh 75.6, CYP2C19 inhib 54.8 (no result: Rev-RRE block)
CC(C)C[C@H](NC(=O)c1nc[nH]c1C(=O)N1CCc2ccccc2C1)C(=O)OC(C)(C)C	none (no result: CYP2C19 activ, CYP2C9 inh, Rev-RRE block, CYP2C19 inhib, CYP2C9 activ)
c1ccc(-n2ncc3c(NCCN4CCCCC4)ncnc32)cc1	none
CC(C)(C)SCCNS(=O)(=O)c1ccc(F)cc1	none
CSc1nc2ccccc2n1C(=O)NC1CCCCC1	none
O=C(c1ccc(Cl)cc1)N1CCC(O)(CSc2ccc(Cl)cc2)CC1	Cav32 inh -6.5
Cc1ccc(S(=O)(=O)CCc2nnc(NC(=O)C3CCCO3)s2)cc1 (configuration not stated)	none (no result: Cav32 inh)
COc1ccc(-c2cc(CCCC(=O)NCc3ccccn3)no2)cc1	CYP2C9 inh 67, CYP2C19 inhib 56
COc1cccc(Cn2cnc3c(NS(=O)(=O)c4ccc(Cl)cc4)c(C)c(C)cc32)c1	none
CCOC(=O)CNc1nc(-c2ccncc2)nc2ccccc12	CYP2C9 inh 58
CCC(=O)N1CCN(c2ccc(NC(=O)COc3ccccc3Cl)cc2)CC1	CYP2C9 inh 71, CYP2C19 inhib 81
CCC(C)(C)n1nnnc1C(c1cc2ccc(OC)cc2[nH]c1=O)N1CCc2ccccc21 (configuration not stated)	CYP2C9 inh 98.4, CYP2C19 inhib 53.7, Cav32 inh -3.89
O=C(NCC1(c2ccccc2)CCCC1)C(=O)N1CCOCC1	none (no result: CYP2C19 activ, CYP2C9 inh, CYP2C19 inhib, CYP2C9 activ)
COc1ccc(CCN2C(=NC(=O)CCC(=O)O)SC3CS(=O)(=O)CC32)cc1 (configuration not stated)	none
Cc1ccc2c(c1C)NC(C)CC2C (configuration not stated)	none
CCOc1cc(/C=N/O)cc(Cl)c1OC	none
COc1ccc2nc(C)cc(SCC(=O)N/N=C/c3cccc4ccccc34)c2c1	CYP2C9 inh 54
CCC(C)(C)NC(=O)CN(C(=O)c1snc(C(N)=O)c1N)c1ccc2c(c1)OCO2	CYP2C9 inh 57
CCCn1c(=O)c2ccccc2n2c(SCC(=O)Nc3cc(C)on3)nnc12	none (no result: Rev-RRE block, Cav32 inh)
CC(C)OC(=O)c1cn(-c2ccccc2)nc1-c1ccc2c(c1)OCCO2	none
O=C(CN1CCC(C(O)(c2ccccc2)c2ccccc2)CC1)Nc1cc(Cl)ccc1Cl	CYP2C9 inh 64.7
COc1cc(CNc2ccccc2SC)ccc1O	CYP2C19 inhib 87
Cn1c(Cc2cccc3ccccc23)nnc1SCC(=O)N1CCN(c2ccccc2)CC1	none
CCOC(=O)N1CCN(C(=O)C2CCC(C(=O)N3CCN(C(=O)OCC)CC3)CC2)CC1 (configuration not stated)	none (no result: CYP2C19 activ, CYP2C9 inh, CYP2C19 inhib, Cav32 inh, CYP2C9 activ)
COc1ccccc1-n1c(C)cc(C=O)c1C	CYP2C9 inh 54
Cc1cccc(CC2CC(=O)N(C3CCCCC3)C2=O)c1 (configuration not stated)	CYP2C9 inh 58, CYP2C19 inhib 99
CCOC(=O)Cc1csc(NC(=O)c2sc3nc4c(C)cc(C)cc4cc3c2N)n1	CYP2C9 inh 59, Rev-RRE block 107[fluorescence artefact?]
CN(CCCC(=O)NCc1ccco1)S(=O)(=O)c1ccccc1	none
COc1ccc(NC(=O)c2ccco2)cc1NC(=O)c1cccc(OC(C)C)c1	CYP2C19 inhib 64, Cav32 inh -5.6
COC(=O)C1=C(C)NC(=O)CC1c1cc(Br)ccc1F (configuration not stated)	none
CCn1c(C)nc2cc(-c3nnc(-c4c(-c5ccccc5)noc4C)o3)ccc21	none
O=C(NCc1cccs1)c1ccccc1	none
CC12CCCCC1(O)[N+](=O)C1=C(CCCC1)N2[O-] (configuration not stated)	none
O=C(c1cnn2c1NC(c1ccco1)CC2C(F)(F)F)N1CCN(c2cccc(Cl)c2)CC1 (configuration not stated)	CYP2C9 inh 75, CYP2C19 inhib 81, Cav32 inh -4.2
O=C(CSc1nnc(-c2ccncc2)n1Cc1ccccc1)Nc1nccs1	CYP2C9 inh 54, CYP2C19 inhib 75
CCOC(=O)CN1CCc2c(C)nc3c(-c4ccc(OC)c(OC)c4)cnn3c21	none
CCOC(=O)Cc1cnc(NC(=O)c2ccccc2)s1	CYP2C9 inh 84, CYP2C19 inhib 94
CC(NC(=O)Cn1c(=O)[nH]c2ccsc2c1=O)C12CC3CC(CC(C3)C1)C2 (configuration not stated)	none
CC(C)(C)C1=Nn2c(nnc2-c2ccco2)SC1	none
COc1ccc(C(=O)COC(=O)CCN=C2NS(=O)(=O)c3ccccc32)cc1OC	CYP2C19 inhib 74.0
CC(=O)c1ccc2c(c1)C1C=CCC1C(c1ccncc1)N2 (configuration not stated)	CYP2C9 inh 90, CYP2C19 inhib 92
CCCSc1ncnc2c1oc1ccccc12	none
Cc1nnc(SCC(=O)c2c(N)n(C)c(=O)n(C)c2=O)n1Cc1ccccc1	none (no result: Rev-RRE block)
CCCNC(=O)CC1Sc2ccccc2NC1=O (configuration not stated)	CYP2C9 activ 2.4
Cc1ccc(NC(=O)CS(=O)Cc2nc(-c3ccc(C)cc3)oc2C)cc1 (configuration not stated)	CYP2C9 inh 60, Cav32 inh -4.6

High-throughput results: PubChem BioAssay, several laboratories
